Results from ChEMBL document CHEMBL4689842, “EUbOPEN Chemogenomics Library wave 1” (2021).
“And” between values parts separate entries of the source, which are not always exact repeats. Identical values can stand only once.

Tested on: HEK-293T
Test: Multiplex assay against HEK293T;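 as to Population Tubulin-Different-Phenotype (%): share of the cells with healthy nuclei that show this phenotype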
Type: toxicity, cell-based
Conditions: human
Procedure, shortened: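 Per cents of healthy-nucleus cells form the tubulin, mitochondrial-mass and membrane-permeability phenotype values. Live cells were stained at seeding with Hoechst33342, BioTracker Green Microtubule Cytoskeleton Dye, MitoTracker Red and Annexin V Alexa Fluor 680. After compound addition they were imaged on a CQ1 microscope at 37°C and 5% CO2, and CellPathfinder machine-learning gating split them into Hoechst high-intensity objects or normal cells, normal cells into healthy, pyknosed or fragmented nuclei, and pyknosed cells into mitotic or apoptotic.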

[1] = 12 h, 1 µM, compound concentration 1 uM, replicate 1
[2] = 12 h, 1 µM, compound concentration 1 uM, replicate 2
[3] = 12 h, 10 µM, compound concentration 10 uM, replicate 1
[4] = 12 h, 10 µM, compound concentration 10 uM, replicate 2
[5] = 24 h, 1 µM, compound concentration 1 uM, replicate 1
[6] = 24 h, 1 µM, compound concentration 1 uM, replicate 2
[7] = 24 h, 10 µM, compound concentration 10 uM, replicate 1
[8] = 24 h, 10 µM, compound concentration 10 uM, replicate 2
[9] = 48 h, 10 µM, compound concentration 10 uM, replicate 1
[10] = 48 h, 10 µM, compound concentration 10 uM, replicate 2

CNC(=O)c1nn(C)c2c1C(C)(C)Cc1cnc(Nc3ccc(N4CCN(C)CC4)cc3)nc1-2 [MILCICLIB]
Population Apoptotic (%) [1]: 28%
Population Fragmented Nuclei (%) [1]: 17%
Population Healthy Nuclei (%) [1]: 41%
Population Hoechst High Intensity Objects (%) [1]: 21%
Population Membrane Permeable-Phenotype (%) [1]: 9%
Population Mitochondria Different-Phenotype (%) [1]: 25%
Population Mitotic Cells (%) [1]: 71%
Population Normal (%) [1]: 78%
Population Pyknosed Nuclei (%) [1]: 40%
Population Tubulin-Different-Phenotype (%) [1]: 82%
Total Cell Count [1]: 581
Population Apoptotic (%) [2]: 23%
Population Fragmented Nuclei (%) [2]: 2%
Population Healthy Nuclei (%) [2]: 83%
Population Hoechst High Intensity Objects (%) [2]: 9%
Population Membrane Permeable-Phenotype (%) [2]: 3%
Population Mitochondria Different-Phenotype (%) [2]: 64%
Population Mitotic Cells (%) [2]: 76%
Population Normal (%) [2]: 90%
Population Pyknosed Nuclei (%) [2]: 14%
Population Tubulin-Different-Phenotype (%) [2]: 98%
Total Cell Count [2]: 860
Population Apoptotic (%) [3]: 29% and 75% and 67%
Population Healthy Nuclei (%) [3]: 36% and 49%
Population Hoechst High Intensity Objects (%) [3]: 18% and 11% and 13%
Population Mitochondria Different-Phenotype (%) [3]: 39% and 100% and 98%
Population Mitotic Cells (%) [3]: 70% and 24% and 32%
Population Normal (%) [3]: 81% and 88% and 86%
Population Pyknosed Nuclei (%) [3]: 38% and 43%
Population Tubulin-Different-Phenotype (%) [3]: 79% and 97%
Total Cell Count [3]: 581 and 226 and 425
Population Fragmented Nuclei (%) [4]: 6% and 3% and 2%
Population Hoechst High Intensity Objects (%) [4]: 6% and 8% and 9%
Population Membrane Permeable-Phenotype (%) [4]: 12% and 10% and 4%
Population Mitochondria Different-Phenotype (%) [4]: 87% and 90% and 57%
Population Mitotic Cells (%) [4]: 40% and 30% and 79%
Population Normal (%) [4]: 93% and 91% and 90%
Population Tubulin-Different-Phenotype (%) [4]: 91% and 100% and 99%
Population Apoptotic (%) [5]: 43%
Population Fragmented Nuclei (%) [5]: 21%
Population Healthy Nuclei (%) [5]: 33%
Population Hoechst High Intensity Objects (%) [5]: 19%
Population Membrane Permeable-Phenotype (%) [5]: 7%
Population Mitochondria Different-Phenotype (%) [5]: 64%
Population Mitotic Cells (%) [5]: 56%
Population Normal (%) [5]: 80%
Population Pyknosed Nuclei (%) [5]: 45%
Population Tubulin-Different-Phenotype (%) [5]: 78%
Total Cell Count [5]: 556
Population Apoptotic (%) [6]: 34%
Population Fragmented Nuclei (%) [6]: 2%
Population Healthy Nuclei (%) [6]: 82%
Population Hoechst High Intensity Objects (%) [6]: 9%
Population Membrane Permeable-Phenotype (%) [6]: 2%
Population Mitochondria Different-Phenotype (%) [6]: 81%
Population Mitotic Cells (%) [6]: 65%
Population Normal (%) [6]: 90%
Population Pyknosed Nuclei (%) [6]: 14%
Population Tubulin-Different-Phenotype (%) [6]: 98%
Total Cell Count [6]: 887
Population Apoptotic (%) [7]: 55% and 82% and 67%
Population Healthy Nuclei (%) [7]: 32% and 22% and 44%
Population Hoechst High Intensity Objects (%) [7]: 19% and 13%
Population Membrane Permeable-Phenotype (%) [7]: 10% and 2%
Population Mitochondria Different-Phenotype (%) [7]: 63% and 100% and 98%
Population Mitotic Cells (%) [7]: 44% and 17% and 32%
Population Normal (%) [7]: 80% and 86%
Population Pyknosed Nuclei (%) [7]: 42% and 69% and 48%
Population Tubulin-Different-Phenotype (%) [7]: 80% and 91%
Total Cell Count [7]: 565 and 241 and 453
Population Fragmented Nuclei (%) [8]: 6% and 3% and 4%
Population Hoechst High Intensity Objects (%) [8]: 6% and 7%
Population Membrane Permeable-Phenotype (%) [8]: 6% and 4%
Population Mitochondria Different-Phenotype (%) [8]: 92% and 95% and 77%
Population Normal (%) [8]: 93% and 92%
Population Tubulin-Different-Phenotype (%) [8]: 94% and 95% and 98%
Population Apoptotic (%) [9]: 87% and 71%
Population Fragmented Nuclei (%) [9]: 14%
Population Healthy Nuclei (%) [9]: 17% and 42%
Population Hoechst High Intensity Objects (%) [9]: 13% and 11%
Population Membrane Permeable-Phenotype (%) [9]: 0%
Population Mitochondria Different-Phenotype (%) [9]: 100% and 99%
Population Mitotic Cells (%) [9]: 12% and 28%
Population Normal (%) [9]: 86% and 88%
Population Pyknosed Nuclei (%) [9]: 68% and 49%
Population Tubulin-Different-Phenotype (%) [9]: 92%
Total Cell Count [9]: 263 and 534
Population Apoptotic (%) [10]: 86% and 89%
Population Fragmented Nuclei (%) [10]: 6% and 7%
Population Healthy Nuclei (%) [10]: 21% and 15%
Population Hoechst High Intensity Objects (%) [10]: 12% and 9%
Population Membrane Permeable-Phenotype (%) [10]: 2%
Population Mitochondria Different-Phenotype (%) [10]: 91%
Population Mitotic Cells (%) [10]: 13% and 10%
Population Normal (%) [10]: 87% and 90%
Population Pyknosed Nuclei (%) [10]: 71% and 76%
Population Tubulin-Different-Phenotype (%) [10]: 85% and 70%
Total Cell Count [10]: 182 and 236
